The list is not random: actives were taken first. Their share in the collection is about 1.8%.
CHOP UPR activ – activators of apoptotic arm of unfolded protein response (CHOP); CHO-CHOP luciferase reporter, UPR activation, luminescence; percent of tunicamycin response over DMSO baseline; 0.34% of 330,000 active; activation, % at 10 µM; AID 449763;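 active = at 10 µM dose, activation of 40% or more, normalized to positive control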;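 also: 100% = tunicamycin at 10 µg/mL and 0% = DMSO alone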
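Material: CHO-CHOP cells, stable luciferase reporter of PERK-eIF2a-CHOP signalling; quantity: 500 reporter cells seeded per well; buffer or medium: F12 medium containing 10% fetal bovine serum; compound: one dose, 10 µM in 0.5% DMSO; incubation: 6 h compound treatment, 37 °C; measured by: Steady-Glo luciferase luminescence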
CRFBP-R2 block – CRF-BP/CRF-R2 complex antagonism | HEK293 CRF-R2/CRF-BP, CRF-induced calcium fluorescence | inhibition, % at 11.8 µM | 0.59% of 350,000 active | AID 588475;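 active = inhibition of the ligand-induced calcium signal above about 50% at the single tested concentration, limit read from the data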
Jurkat NFkB inh – lowers PMA/ionomycin-induced NF-kB signal in Jurkat cells | PMA/ionomycin-induced NF-kB luciferase reporter, luminescence | inhibition, % at 4 µM | 0.53% of 330,000 active; in the data active = inhibition above about 50%
UPR XBP1 act – activators of adaptive arm of unfolded protein response (XBP1) | activation, % at 20 µM | CHO-XBP1 luciferase reporter, IRE1-XBP1 UPR activation, luminescence; percent of tunicamycin response, DMSO as zero | 0.33% of 330,000 active;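 active = versus positive control, 20 µM dose yields 30% or more activation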;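 also: 100% = tunicamycin at 10 µg/mL and 0% = DMSO only wells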
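assay system = CHO-XBP1 luciferase reporter cells | amount = 1000 cells/well | buffer or medium = F12 plus 10% FBS | compound dosing = single point, 20 µM final compound, 1% DMSO | incubation = 16-18 h cell attachment at 37 °C, then 6 h compound exposure | detection = Steady-Glo luminescence read | controls = tunicamycin 10 µg/mL and vehicle-only wells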
697 NFkB inh – inhibitors of the PMA/ionomycin-induced NF-kB reporter in 697 B cells. inhibition, % at 4 µM. 0.33% of 330,000 active. 697 B-cell NF-kB luciferase reporter, 16 h; in the data active = inhibition above about 35%
* marks the source's active call; other numbers are inactive results; · = no result shown.

SMILES	CHOP UPR activ	CRFBP-R2 block	Jurkat NFkB inh	UPR XBP1 act	697 NFkB inh
N#Cc1cccc(C(c2nnnn2C2CCCC2)N2CCCCCC2)c1 (centres undefined)	1	53*	-3	-3	12
Cc1ccc(Sc2c(C=O)c3ccccc3n2C)cc1	-3	58*	4	-1	16
COc1ccc(/C=C/C(=O)Nc2ccc(OC)nc2)cc1	3	-12	-12	0	-2
O=C(CN1C(=O)NC2(CCCC2)C1=O)c1ccc(Cl)s1	2	54*	16	-1	4
CC1(C)CC2CC(C)(CN2/C=C2/CCCCC2=O)C1 (centres undefined)	0	115*	0	0	29
COc1ccccc1NC(=O)c1nc(S(=O)(=O)Cc2ccccc2)ncc1Cl	-10	51*	42	-10	-151
COc1cc2c(cc1NC(=S)NC(=O)c1c(OC)cccc1OC)oc1ccccc12	0	10	-3	-2	18
O=C(N/N=C\c1cccc(F)c1)c1ccc(Cn2cc(Br)c([N+](=O)[O-])n2)o1	2	47	10	2	11
O=C(O)c1cccc2c1/C(=N/Nc1ccc([N+](=O)[O-])cc1[N+](=O)[O-])c1ccccc1-2	-2	5	-21	-3	8
C=CCn1c(COc2ccccc2)nnc1SCC(=O)N/N=C/c1cc(Cl)ccc1O	0	60*	8	-2	14
COc1ccc(/C=N/NC(=O)c2cccc(NC(C)=O)c2)c(OC)c1	-1	5	-10	-1	11
O=C(NCCN1C(=O)S/C(=C\c2ccc(Cl)cc2Cl)C1=O)C1=COCCO1	0	1	8	2	-54
COc1cccc(NC(=O)C2CCCN(S(=O)(=O)c3ccc(-n4cnnn4)cc3)C2)c1 (centres undefined)	-1	86*	4	-3	1
CCN1CCN(C(=O)C2=CC(c3ccc(OC)cc3)=NS(=O)(=O)N2C)CC1	3	63*	7	-2	-2
Cc1ccc(-c2ccc(/C=N/NC(=O)Cc3nnc(N)s3)o2)cc1Cl	0	-6	-4	1	10
CCN(CC)S(=O)(=O)c1ccc(C(=O)/C=C/c2ccc(-c3ccc([N+](=O)[O-])cc3)o2)cc1	2	-33	9	4	2
Nc1nc2nn(-c3ccccc3)nc2c(=O)[nH]1	4	-3	-22	-9	-45
Cc1ccc2nc(SCC(=O)N3CCCCC3)nc(=O)n2c1	2	-7	-22	1	0
Cc1cc(S(=O)(=O)Nc2ccc(C(=O)NCC(C)(C)N3CCOCC3)cc2)ccc1F	1	54*	10	-4	2
CC(=O)Nc1sc2c(c1C#N)CCCC2	1	4	-17	5	8
COc1ccc(C(=O)NCCNC(=O)c2ccc(OC)cc2)cc1	-2	-2	6	-3	3
CC(C)c1cc(C(F)(F)F)nc(NNc2nc(C(C)C)cc(C(F)(F)F)n2)n1	·	54*	·	·	·
CC(=O)C1=C(O)C(=O)N(Cc2ccccc2)C1c1ccc(F)cc1 (centres undefined)	0	56*	-8	-1	17
Cc1ccc(Nc2nnc(SCC(=O)NC3CC3)s2)cc1	2	-9	-16	2	12
CCCSc1ccc([C@H]2N[C@@](CC(C)C)(C(=O)OC)[C@H]3C(=O)N(CC)C(=O)[C@@H]23)cc1	-1	-2	-4	-2	13
SMILES	CHOP UPR activ	CRFBP-R2 block	Jurkat NFkB inh	UPR XBP1 act	697 NFkB inh
CC(C)c1ccc(N=Cc2c(O)c3ccccc3oc2=O)cc1	9	-5	9	13	-49
Oc1ccc(C=Nc2ccccc2-c2nc3ccccc3[nH]2)c(O)c1	5	-30	-60	4	-82
O=C(O)c1c2c(nc3ccccc13)/C(=C/c1cccc([N+](=O)[O-])c1)CCC2	·	-2	·	·	·
CN(C)S(=O)(=O)c1cccc(NC(=O)CN2C(=O)NC3(CCc4ccccc4C3)C2=O)c1 (centres undefined)	-1	-7	-15	0	7
CCCNC(=O)C1CC(=O)N(c2ccc(OCc3ccc(Cl)cc3)cc2)C1 (centres undefined)	9	10	-128	-6	-30
Cc1cc(C)c(S(=O)(=O)N2CCN(C(=O)c3ccccc3OCc3c(C)noc3C)CC2)c(C)c1	·	15	·	·	·
CC[C@@H](C)[C@@H]1CN([C@@H](CN2CCC[C@H]2CN2C(N)=NC[C@H]2CC(C)C)C(C)C)C(=N)N1CCc1ccc(Cl)c(Cl)c1	0	63*	-14	-2	4
O=C(O)Cn1cc(/C=C/[N+](=O)[O-])c2ccccc21	-1	11	4	0	19
O=C(O)C1C2C=CC(O2)C1C(=O)Nc1ccccc1C(F)(F)F (centres undefined)	-2	58*	-11	-1	10
COc1ccc(/C=C2\SC(N3CCCCC3)=NC2=O)cc1OC	5	-21	-13	5	-1
Cn1c(N)c(C(=O)COC(=O)CNS(=O)(=O)c2ccc(Cl)c(Cl)c2)c(=O)n(C)c1=O	1	65*	-6	1	8
CN(C)c1ncnc2c1NC1=C(S2)C(=NCCCC(=O)O)CC(C)(C)C1	0	52*	4	-4	-1
CC(=O)Nc1ccc(S(=O)(=O)N2CCN(c3nnnn3-c3ccccc3)CC2)cc1	-1	102*	2	-1	-15
CC(/C=C/c1ccccc1)=N/NC(=O)CNC(=O)c1ccc2c(c1)OCO2	-3	72*	6	-1	18
O=C(NCc1cn2ccccc2n1)C1CCC(=O)N(Cc2ccccc2F)C1 (centres undefined)	0	61*	-3	2	-4
Cc1cccc(NS(=O)(=O)c2cccc(C(=O)NCC(c3ccc(F)cc3)N3CCOCC3)c2)c1 (centres undefined)	·	-10	·	·	·
O=C(NCCc1ccc(F)cc1)c1cc([N+](=O)[O-])ccc1N1CCOCC1	0	1	6	4	5
CC1(C)Cc2ccccc2-c2c1c(=O)n(Cc1ccccc1)c1nnnn21	-1	61*	-2	-1	-31
COc1cccc(CNc2nc(-c3cccnc3)nc3ccccc23)c1	-1	96*	4	1	6
CN(Cc1ccccc1)CC(O)COc1ccc(CNCc2ccc(Cl)s2)cc1 (centres undefined)	0	-86	-19	1	-14
Clc1cccc(-c2nnc(SC/C=C/c3ccccc3)n2Cc2ccco2)c1	0	60*	-20	0	-29
CCOC(=O)Cn1c2c(c(=N)c3ccccc31)CCC2	2	1	-1	-1	-6
CN(C)C(=O)CCc1ccc2c3c([nH]c2c1)[C@]1(C)[C@@H](C(=O)N2CCOCC2)C[C@H](CC(=O)NCc2cccc(C(F)(F)F)c2)C(=O)N1CC3	2	2	·	-2	-10
CCOc1ccc(S(=O)(=O)NCCC(=O)N(C)Cc2cccs2)cc1	0	3	1	-3	15
COc1ccc(/C=C/c2nc(-c3ccccc3)cc(=O)[nH]2)cc1	0	66*	-10	-3	13

Screening results: PubChem BioAssay, Sanford-Burnham Center for Chemical Genomics
